Screening data as filed in PubChem.
TAAR1 antagonist: antagonists of human TAAR1; Q96RJ0; CHO RD-HGA16 TAAR1, Fluo-8 calcium fluorescence, antagonist; inhibition, % at 3 µM; actives 1.5% (n = 360,000); AID 624466;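 active = inhibition above a per-plate cutoff, the mean inhibition of test compounds on that plate plus 3 SD, cut at about 49% in these data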
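Test system: RD-HGA16 CHO cells with stable hTAAR1 and Gα16 / Probe or stimulus: EC80 β-phenethylamine stimulus / Times: seeding 17-24 h prior, 75-min 37 °C, 30-min RT dye loading / Detection: Fluo-8 calcium-sensitive fluorescence / Read-out basis: % inhibition scaled between DMSO and EC80 PEA controls / Repeats: singlicate, one well per test compound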
LANA-H2A inh: blocks KSHV LANA binding to histone H2A/H2B; inhibition, % (test concentration not listed); actives 0.6% (n = 320,000); cell-free LANA-H2A/H2B peptide, fluorescence polarization; AID 2629; in the data active = inhibition mostly above about 10%, no sharp cut-off; inactive = mostly below about 6.7%
TRPN1 ag: zebrafish TRPN1 (NompC) channel agonism | HEK293 zebrafish TRPN1-YFP, Fluo-8 calcium fluorescence; 100% = response to 87 µM carbachol | activation, % at 3 µM | actives 0.18% (n = 220,000);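 active = activation above its plate's cutoff, the mean activation of test wells on that plate plus 3 SD, cut at about 19% in these data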
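Material – zebrafish TRPN1-YFP in HEK293 cells · Doses – 3 µM single point · Schedule – dye 1 h 37 °C plus 30 min RT · Signal – Fluo-8 calcium fluorescence, excitation 470-495 nm, emission 515-575 nm · Read-out – % activation versus carbachol response · Control set – carbachol high, DMSO low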
GPR7 antagonist: human neuropeptides B/W receptor 1 antagonism. inhibition, % at 4.4 µM. actives 1.1% (n = 290,000). GPR7-expressing cells, fluorescence antagonist assay; in the data active = inhibition above about 16%, passing the limit was not always enough;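 note: cells stimulated with the agonist NPW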
TAAR1 agonist: human TAAR1 agonism. activation, % at 3 µM. CHO RD-HGA16 TAAR1, Fluo-8 calcium fluorescence; vehicle wells 0%, saturating PEA agonist 100%. actives 0.99% (n = 360,000);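 active = activation above the mean activation of all test compounds in the run plus 3 SD, cut at about 38% in these data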
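Test system: RD-HGA16 (CHO) cells co-expressing Gα16 and hTAAR1 / Benchmarks: DMSO vehicle as 0%, PEA at EC100 as 100% / Repeats: no replicates (n 1) / Measure: % activation from peak over basal fluorescence ratio, DMSO-to-PEA scaled / Timing: 17-24 h plating, Fluo-8 75 min 37 °C, 30 min RT / Technique: kinetic Fluo-8 calcium fluorescence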
TRPML3 agonist: human mucolipin-3 channel agonism | activation, % at 3 µM | actives 0.29% (n = 220,000) | Q8TDD5 | AID 1448 | HEK293 TRPML3-YFP, Fluo-8 calcium fluorescence; 100% = the carbachol control signal;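 active = activation above its plate's cutoff, the mean activation of the plate's test wells plus 3 SD, cut at about 12% in these data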
Target sequence (Q8TDD5 whole entry, looked up): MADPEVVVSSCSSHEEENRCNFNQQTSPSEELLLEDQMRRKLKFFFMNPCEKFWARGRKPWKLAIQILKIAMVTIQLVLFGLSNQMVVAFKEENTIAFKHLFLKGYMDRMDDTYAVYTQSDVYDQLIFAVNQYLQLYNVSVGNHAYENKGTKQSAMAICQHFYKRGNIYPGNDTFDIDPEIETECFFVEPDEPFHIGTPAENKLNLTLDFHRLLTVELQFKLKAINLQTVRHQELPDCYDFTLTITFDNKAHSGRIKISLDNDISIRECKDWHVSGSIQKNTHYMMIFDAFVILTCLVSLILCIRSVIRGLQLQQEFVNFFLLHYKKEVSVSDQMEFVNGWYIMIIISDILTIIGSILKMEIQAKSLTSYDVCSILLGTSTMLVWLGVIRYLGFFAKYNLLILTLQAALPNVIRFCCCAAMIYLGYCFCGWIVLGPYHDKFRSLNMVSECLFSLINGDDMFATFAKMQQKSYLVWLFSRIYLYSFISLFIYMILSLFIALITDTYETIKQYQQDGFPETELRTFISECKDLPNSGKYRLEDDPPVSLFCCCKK
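Material: TRPML3-YFP stable HEK293 cells | Dosing: One concentration, 3 µM nominal, 0.3% DMSO | Timing: 125 s total fluorescence read per well | Technique: Fluo-8 calcium dye fluorescence, ex 470-495, em 515-575 nm | Measure: Percent activation from peak-to-basal fluorescence ratio, scaled between DMSO and carbachol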
Hits are given with their value; 0 = inactive; - = no result given. This is a sample that favours compounds with a hit; in the whole collection about 3.4% have one here.

SMILES	TAAR1 antagonist	LANA-H2A inh	TRPN1 ag	GPR7 antagonist	TAAR1 agonist	TRPML3 agonist
O=C(O)Cc1cn(-c2ccccc2)nc1-c1ccccc1	0	0	0	0	0	0
COCCN1Cc2cc(C(=O)OC)c3c(c2C1=O)c1ccccc1n3S(=O)(=O)c1ccc(OC)cc1	0	-	-	-	0	-
Cc1cccc(C(=O)OCC(=O)c2csc(N3CCCCC3)n2)c1[N+](=O)[O-]	0	0	-	-	0	-
OCCOCCNc1ncnc2c1cnn2-c1ccc(Cl)cc1	0	0	0	0	0	0
COc1ccc(C(O)c2ncc(-c3ccccc3C)[nH]2)cc1 (stereo not given)	0	-	-	-	0	-
CCC(c1nnnn1C1CCCC1)N1CCC(C(N)=O)CC1 (stereo not given)	0	49	0	0	0	0
Cc1cc(C)cc(OCC(=O)Nc2ccccc2N2CCCCC2)c1	0	0	0	0	0	0
CN(C)CCCNc1ncnc2c1cnn2-c1ccccc1	-	14	0	0	-	0
COC(=O)[C@]12C[C@H](CC(=O)N3CCSCC3)C(=O)N(Cc3ccc4c(c3)OCO4)C1=C[C@H](COCc1ccccc1)O[C@@H]2C	0	-	-	-	0	-
O=C(CSc1ccc(-c2cccnc2)nn1)Nc1ccccc1C(F)(F)F	0	0	-	0	0	-
COc1ccc(N2CCN(C(=O)c3cc(N4C(=O)C5C6CCC(C6)C5C4=O)ccc3Cl)CC2)cc1 (stereo not given)	0	0	0	20	0	0
Cc1nn(CC(=O)O)c(C)c1Cl	0	0	0	0	0	0
COc1ccc(-c2cc3ccccc3n2CC(O)CN2CCC(C)CC2)cc1 (stereo not given)	0	0	0	0	0	0
CC(NC(=O)Nc1ccc([N+](=O)[O-])cc1)C(c1ccccc1)N1CCOCC1 (stereo not given)	0	0	0	0	49	0
CN(CC(=O)N1CCCC1)S(=O)(=O)c1ccc2ccccc2c1	0	17.3	0	0	0	0
C=CCNc1nc2cc(-c3ccc(C(=O)N4CCOCC4)cc3)sc2c(=O)n1C	0	-	-	-	0	-
COc1cc(C(=O)Oc2cccc(/C=N/NC(=O)c3cc(C)[nH]n3)c2)cc(OC)c1OC	56	0	-	0	0	-
O=C(Nc1ccc(Cl)c(Cl)c1)Nc1cc(C(=O)NC2CC2)ccc1Cl	-	17	0	0	-	0
CC(C)n1cc(CNC(=O)C2CCC(=O)N(Cc3ccccc3F)C2)cn1 (stereo not given)	0	0	-	0	0	-
CCN(C(=O)CSc1n[nH]c(-c2ccc(OC)cc2)n1)c1c(N)n(Cc2ccccc2)c(=O)[nH]c1=O	0	-	-	-	0	-
O=C1NC(=S)S/C1=C\C=C\c1ccc([N+](=O)[O-])o1	72.3	-	20.9	0	57.7	0
Cc1cccc(-c2cc(C(=O)NCc3ccccn3)c3ccccc3n2)c1	52.7	0	0	0	0	0
O=C(CNC(=O)c1ccco1)N=Nc1c(O)[nH]c2ccc(Br)cc12	0	0	-	0	38	-
O=C(OCCOc1ccccc1Cl)c1ccc(-n2cnnn2)cc1	0	0	0	17	0	0
O=C(NCc1ccccc1)[C@@H]1CCCN1C(=O)[C@H]1CCCN1C(=O)C1CCCCC1	0	-	-	-	0	-
SMILES	TAAR1 antagonist	LANA-H2A inh	TRPN1 ag	GPR7 antagonist	TAAR1 agonist	TRPML3 agonist
O=C(/C=C/c1ccc(F)cc1)N1CC[C@@]2(O)CCCC[C@H]2C1	0	4.7	0	0	0	0
O=C(NCc1ccc(Cl)cc1)c1cc(-c2ccco2)on1	0	0	0	0	0	0
COc1ccc(CCNCCC(c2ccccc2)c2ccccc2)cc1OC	0	-	-	-	0	-
CC(=O)Nc1ccc(/C(C)=N/Nc2nc(Nc3cccc4ccccc34)nc(N3CCOCC3)n2)cc1	52	0	0	0	50	0
CCCCN(C)C(=O)CCCc1c[nH]c2ccccc12	0	0	0	19	0	0
CCCCn1c(N)c(N(CCOC)C(=O)CC(NC(=O)c2ccccc2Cl)c2ccccc2)c(=O)[nH]c1=O (stereo not given)	0	-	-	-	0	-
COc1ccc(N2CCN(C(=O)C(=O)c3cccc([N+](=O)[O-])c3)CC2)cc1	0	-	-	-	0	-
CSCCC(NC(=O)COc1ccccc1)C(=O)NCCOc1ccccc1 (stereo not given)	0	0	-	-	0	-
COCCNC(=O)CN(c1cc(C(F)(F)F)ccc1Cl)S(C)(=O)=O	0	0	0	19	0	0
O=C(C(=O)N1CCC(CNS(=O)(=O)c2ccc(F)c(F)c2)CC1)c1cc2ccccc2o1	0	-	-	-	0	-
CC(C)(C)C(=O)Nc1ccc(F)cc1[N+](=O)[O-]	0	12	0	0	0	0
Cc1c(NC(=O)CN2C(=O)c3cccc4cccc2c34)c(=O)n(-c2ccccc2)n1C	0	18	0	0	0	0
COc1ccc(NS(=O)(=O)c2cc(C(=O)N3CCC3)ccc2C)cc1	0	0	-	-	0	-
COc1cccc(CNCc2cc(OC)cc(OC)c2)c1	0	0	-	0	0	-
O=C(Nc1ccc(Cl)c(Cl)c1)Nc1nccs1	0	0	0	0	42.5	0
Cc1oc(-c2cccs2)nc1CN1CCC(CO)(CCOc2ccccc2)CC1	0	13	0	0	0	0
COC(=O)c1c(NC(=O)C(=O)N2CCOCC2)sc2c1CCC2	0	13	-	0	0	-
